How the values were obtained:
[1] = molecular target: Human immunodeficiency virus type 1 protease (Human immunodeficiency virus 1) (UniProt Q72874); experiment: Tested for inhibitory concentration against spread of HIV-1 in MT-4 human T-lymphoid cells infected with IIIb isolate; type: functional, cell-based
How it was run: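 MT-4 cells grown in RPMI-1640 with 10% inactivated FBS, 4 mM glutamine and penicillin/streptomycin at 37 °C under CO2. Cells were pretreated 24 h with serially diluted compound (DMSO stock), then infected at 250 000 cells/mL, MOI 0.01. Compound was refreshed every 2–3 days. CIC was read by anti-HIV-1 immunofluorescence (complete block of spread, 7–24 days) or p24 ELISA (>95% reduction).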

[2] = molecular target: Human immunodeficiency virus type 1 protease (Human immunodeficiency virus 1, UniProt Q72874); experiment: Tested for inhibitory concentration against HIV-1 protease
[3] = molecular target: Human immunodeficiency virus type 2 pol protein (Human immunodeficiency virus 2, UniProt P88142); experiment: Tested for inhibitory concentration against HIV-2 protease; type: functional
How it was run: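 HIV-2 protease (ROD) purified the same way as HIV-1 protease, which was bacterially expressed; value reported as IC50.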

Chain of Human immunodeficiency virus type 2 pol protein (P88142 whole entry): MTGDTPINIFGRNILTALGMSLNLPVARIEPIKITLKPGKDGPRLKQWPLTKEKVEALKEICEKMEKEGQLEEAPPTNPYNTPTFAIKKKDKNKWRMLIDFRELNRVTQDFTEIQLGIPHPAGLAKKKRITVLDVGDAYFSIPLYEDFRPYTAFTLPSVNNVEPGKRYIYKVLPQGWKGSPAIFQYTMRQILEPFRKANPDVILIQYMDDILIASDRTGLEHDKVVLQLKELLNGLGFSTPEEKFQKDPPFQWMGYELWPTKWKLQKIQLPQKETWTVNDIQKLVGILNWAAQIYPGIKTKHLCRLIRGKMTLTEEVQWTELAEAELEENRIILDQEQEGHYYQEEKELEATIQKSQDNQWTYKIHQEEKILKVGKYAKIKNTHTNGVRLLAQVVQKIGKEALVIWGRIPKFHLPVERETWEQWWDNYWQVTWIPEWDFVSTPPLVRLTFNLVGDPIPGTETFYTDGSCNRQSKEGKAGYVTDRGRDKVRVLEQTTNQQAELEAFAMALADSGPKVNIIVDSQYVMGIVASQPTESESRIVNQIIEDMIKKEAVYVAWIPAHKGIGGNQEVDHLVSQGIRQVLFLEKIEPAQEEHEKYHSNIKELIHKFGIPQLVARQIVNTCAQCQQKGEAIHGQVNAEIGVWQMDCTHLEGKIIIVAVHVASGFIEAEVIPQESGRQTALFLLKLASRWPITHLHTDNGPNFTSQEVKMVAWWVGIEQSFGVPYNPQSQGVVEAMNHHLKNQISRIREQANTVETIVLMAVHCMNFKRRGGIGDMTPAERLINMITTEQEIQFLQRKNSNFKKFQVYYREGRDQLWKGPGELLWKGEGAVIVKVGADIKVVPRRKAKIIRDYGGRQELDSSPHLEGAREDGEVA

Structure (SMILES) | IC95 [1] | IC50 [2] | IC50 [3]
CC(C)[C@H](NC(=O)c1ccc2ccccc2n1)C(=O)N[C@@H](Cc1ccccc1)[C@H](O)CN1C[C@H]2CCCC[C@H]2C[C@H]1C(=O)NC(C)(C)C | 100 nM | 0.7 nM | 3.2 nM
CC(C)[C@H](NC(=O)c1cnc2ccccc2n1)C(=O)N[C@@H](Cc1ccccc1)[C@H](O)CN1C[C@H]2CCCC[C@H]2C[C@H]1C(=O)NC(C)(C)C | – | 0.39 nM | –
CC(C)(C)NC(=O)[C@@H]1C[C@@H]2CCCC[C@@H]2CN1C[C@@H](O)[C@H](Cc1ccccc1)NC(=O)[C@@H](NC(=O)c1ccc2ccccc2n1)[C@@H]1CCOC1 | 100 nM | 5.4 nM | –
CC(C)(C)NC(=O)[C@@H]1C[C@@H]2CCCC[C@@H]2CN1C[C@@H](O)[C@H](Cc1ccccc1)NC(=O)[C@@H](NC(=O)c1ccc2ccccc2n1)[C@@H]1CCS(=O)(=O)C1 | – | 39 nM | –
CC(C)(C)NC(=O)[C@@H]1C[C@@H]2CCCC[C@@H]2CN1C[C@@H](O)[C@H](Cc1ccccc1)NC(=O)[C@@H](NC(=O)c1ccc2ccccc2n1)C1CCOC1 (stereo partly specified) | 8 nM | 0.054 nM | 0.24 nM
CC(C)(C)NC(=O)[C@@H]1C[C@@H]2CCCC[C@@H]2CN1C[C@@H](O)[C@H](Cc1ccccc1)NC(=O)[C@@H](NC(=O)c1cc(=O)c2ccccc2o1)[C@H]1CCOC1 | 25 nM | 0.11 nM | –
CC(C)(C)NC(=O)[C@@H]1C[C@@H]2CCCC[C@@H]2CN1C[C@@H](O)[C@H](Cc1ccccc1)NC(=O)[C@@H](NC(=O)c1cnc2ccccc2n1)[C@H]1CCOC1 | 12 nM | 0.12 nM | –
COC(=O)c1nc(Cl)c(N[C@H](C(=O)N[C@@H](Cc2ccccc2)[C@H](O)CN2C[C@H]3CCCC[C@H]3C[C@H]2C(=O)NC(C)(C)C)[C@H]2CCOC2)nc1N | 3 nM | 0.16 nM | 24.9 nM
CC(C)(C)NC(=O)[C@@H]1C[C@@H]2CCCC[C@@H]2CN1C[C@@H](O)[C@H](Cc1ccccc1)NC(=O)[C@@H](NC(=O)c1ccc2ccccc2n1)C1CCCC1 | – | 2.6 nM | –
CC(C)(C)NC(=O)[C@@H]1C[C@@H]2CCCC[C@@H]2CN1C[C@@H](O)[C@H](Cc1ccccc1)NC(=O)[C@@H](NC(=O)c1ccc2ccccc2n1)[C@H]1CCS(=O)(=O)C1 | – | 0.5 nM | –
CC(C)(C)NC(=O)[C@@H]1C[C@@H]2CCCC[C@@H]2CN1C[C@@H](O)[C@H](Cc1ccccc1)NC(=O)[C@@H](NC(=O)c1ccc2ccccc2n1)[C@H]1CCSC1 | 50 nM | 0.6 nM | –
CC(C)[C@H](NC(=O)c1cc(=O)c2ccccc2o1)C(=O)N[C@@H](Cc1ccccc1)[C@H](O)CN1C[C@H]2CCCC[C@H]2C[C@H]1C(=O)NC(C)(C)C | 25 nM | 0.15 nM | –
CN(C)c1nc(N)c(C(=O)N[C@H](C(=O)N[C@@H](Cc2ccccc2)[C@H](O)CN2C[C@H]3CCCC[C@H]3C[C@H]2C(=O)NC(C)(C)C)[C@H]2CCOC2)nc1Cl | 25 nM | 0.24 nM | –
CN1CCN(c2ncc(C(=O)N[C@H](C(=O)N[C@@H](Cc3ccccc3)[C@H](O)CN3C[C@H]4CCCC[C@H]4C[C@H]3C(=O)NC(C)(C)C)[C@H]3CCOC3)nc2Cl)CC1 | 12 nM | 0.071 nM | 0.18 nM
CC(C)(C)NC(=O)[C@@H]1C[C@@H]2CCCC[C@@H]2CN1C[C@@H](O)[C@H](Cc1ccccc1)NC(=O)[C@@H](NC(=O)c1ccc2ccccc2n1)C1CCOCC1 | – | 67.9 nM | –
CC(C)(C)NC(=O)[C@@H]1C[C@@H]2CCCC[C@@H]2CN1C[C@@H](O)[C@H](Cc1ccccc1)NC(=O)[C@H](CC(N)=O)NC(=O)c1ccc2ccccc2n1 | 22 nM | – | 0.5 nM
CN(C)c1ncc(C(=O)N[C@H](C(=O)N[C@@H](Cc2ccccc2)[C@H](O)CN2C[C@H]3CCCC[C@H]3C[C@H]2C(=O)NC(C)(C)C)[C@H]2CCOC2)nc1Cl | 12 nM | 0.06 nM | –
CC(C)(C)NC(=O)[C@@H]1C[C@@H]2CCCC[C@@H]2CN1C[C@@H](O)[C@H](Cc1ccccc1)NC(=O)[C@@H](NC(=O)c1cnccn1)[C@H]1CCOC1 | – | 2.83 nM | –
CC(C)(C)NC(=O)[C@@H]1C[C@@H]2CCCC[C@@H]2CN1C[C@@H](O)[C@H](Cc1ccccc1)NC(=O)[C@@H](NC(=O)c1ccc2ccccc2n1)[C@@H]1CCSC1 | > 200 nM | 3.3 nM | –

Source: ChEMBL document CHEMBL1126759, “Potent HIV protease inhibitors: the development of tetrahydrofuranylglycines as novel P2-ligands and pyrazine amides as P3-ligands” (J Med Chem, 1993)
